# High-throughput results: PubChem BioAssay, several laboratories
# A selection: hits, their analogues and other compounds. The true share with any hit is near 2.3%.
# TRPC4 inh: inhibitors of mouse TRPC4 channel | Q9QUQ5 | HEK293 TRPC4beta/mu-opioid, DAMGO-evoked Fluo4 calcium flux; hits give low values | B-score at 10 µM | actives 0.39% (n = 300,000) | AID 2247;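 active means B-score over 3 SD under the library average, no early fluorescence shift, positive overall ratio signal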
#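 Signal: kinetic Fluo4 fluorescence imaging of calcium influx. Material: stable TRPC4beta/mu-opioid receptor HEK293 cells. Probe or stimulus: DAMGO in two steps, submaximal then maximal.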
# TRPC4 potent: allosterically enhances the mouse TRPC4 cation channel; AID 2227; HEK293 TRPC4beta/mu-opioid, DAMGO EC20, Fluo-4 Ca2+ flux; hits give high values; Q9QUQ5; actives 0.42% (n = 310,000); B-score at 10 µM;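 active means B-score of calcium response area above 5 SD of library B-scores, with initial fluorescence ratio within 5 SD of library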;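 further: B-score of integrated fluorescence ratio over time as area under calcium response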
# TRPC6 act: mouse TRPC6 channel activation. B-score at 10 µM. actives 0.13% (n = 310,000). HEK293-TRPC6 membrane potential dye fluorescence; hits give high values. Q61143;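 active means B-score of the integrated fluorescence ratio above library mean plus 3 SD, and starting fluorescence ratio within library mean plus 5 SD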;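 further: higher score means more depolarization so channel activation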
# Target sequence (Q61143 whole entry, looked up): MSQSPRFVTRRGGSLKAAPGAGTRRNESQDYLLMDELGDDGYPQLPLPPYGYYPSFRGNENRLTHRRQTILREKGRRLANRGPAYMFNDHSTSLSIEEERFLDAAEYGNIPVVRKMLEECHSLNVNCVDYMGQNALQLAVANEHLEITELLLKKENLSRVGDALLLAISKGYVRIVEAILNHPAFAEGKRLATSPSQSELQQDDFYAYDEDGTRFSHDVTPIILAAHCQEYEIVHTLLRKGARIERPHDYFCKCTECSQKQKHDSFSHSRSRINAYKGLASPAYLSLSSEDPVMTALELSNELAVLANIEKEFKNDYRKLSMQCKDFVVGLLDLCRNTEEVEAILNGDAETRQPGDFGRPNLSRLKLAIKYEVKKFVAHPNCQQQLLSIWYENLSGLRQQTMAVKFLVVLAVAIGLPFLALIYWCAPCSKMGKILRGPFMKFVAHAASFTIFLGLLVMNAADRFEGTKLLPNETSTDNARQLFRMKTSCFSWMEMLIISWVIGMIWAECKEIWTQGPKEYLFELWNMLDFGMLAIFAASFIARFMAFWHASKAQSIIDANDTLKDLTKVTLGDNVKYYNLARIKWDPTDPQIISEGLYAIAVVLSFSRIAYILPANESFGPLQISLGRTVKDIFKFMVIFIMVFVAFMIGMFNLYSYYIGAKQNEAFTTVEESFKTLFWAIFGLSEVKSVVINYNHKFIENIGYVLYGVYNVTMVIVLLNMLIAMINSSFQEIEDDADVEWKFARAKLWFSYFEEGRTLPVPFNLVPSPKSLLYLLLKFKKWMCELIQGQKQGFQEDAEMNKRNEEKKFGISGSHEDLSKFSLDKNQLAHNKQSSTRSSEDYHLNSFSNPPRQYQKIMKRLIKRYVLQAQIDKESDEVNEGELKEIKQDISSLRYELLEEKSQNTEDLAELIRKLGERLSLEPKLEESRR
# TRPC6 inh: blocks the mouse TRPC6 cation channel; B-score at 10 µM; actives 1.1% (n = 310,000); HEK293-TRPC6, membrane potential dye, ACh-evoked depolarization; hits give low values; Q61143;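 active means B-score under library mean minus 3 SD, initial fluorescence not abnormally high, positive integrated signal ratio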;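 further: B-score derived from integrated fluorescence ratio over the kinetic read; more negative B-score means stronger inhibition of depolarization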
# FID counter: counter-screen for HCV NS3 helicase inhibitors: DNA intercalator displacement; DNA fluorescent intercalator displacement, fluorescence; inhibition, % at 7.9 µM; actives 0.17% (n = 290,000); AID 1845; in the data active means inhibition above about 37%;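 further: 0% = vehicle and 100% = reference compound; higher means more ethidium bromide displaced from hairpin DNA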
# TRPC4 act: opens the mouse TRPC4 cation channel; HEK293 TRPC4beta/mu-opioid, Fluo4 calcium fluorescence; hits give high values; AID 2237; actives 0.49% (n = 310,000); Q9QUQ5; B-score at 10 µM;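 active means B-score above 5 SD of library B-scores, and initial fluorescence ratio not above library mean plus 5 SD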;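 further: positive B-score marks a calcium rise read as TRPC4 activation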
#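 Technique: kinetic Fluo4 calcium fluorescence; Test system: TRPC4beta and mu-opioid receptor HEK293 stable cells; Measure: B-scored integrated calcium fluorescence ratio; Benchmarks: low control buffer alone, high control maximal DAMGO; Schedule: 45 min room-temperature Fluo4 loading, 110 s read.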
# TRPC4 spec 2: second selectivity test of TRPC6 inhibitors: effect on mouse TRPC4 | actives 42% (n = 920) | HEK293 TRPC4/MOR, membrane potential dye fluorescence; channel activated by saturating DAMGO dose | shares compounds with TRPC6 inh | inhibition, % at 10 µM;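 active means compounds whose fluorescence signal differed from control wells by over 3 SD, either direction, in both duplicate plates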
# TRPC4 spec: tests whether TRPC6 inhibitors also affect mouse TRPC4 | shares compounds with TRPC6 inh | HEK293 TRPC4/mu-opioid, membrane potential fluorescence | activity change, negative = inhibition, % at 10 µM | actives 61% (n = 920) | AID 2777;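 active means rise or fall in signal beyond 3 SD of buffer-only wells in both replicate plates, either sign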;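 further: integrated kinetic ratio of fluorescence range over baseline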
# HEK293 MPD ctr 2-1: second check of TRPC6 inhibitor effects in parental HEK293 cells; actives 31% (n = 920); signal change vs control, % at 10 µM; shares compounds with TRPC6 inh; AID 2779; parental HEK293 membrane potential dye fluorescence; maximal acetylcholine challenge after compound addition;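 active means membrane potential signal moving either way by over 3 SD of the maximum-effect control, in both duplicate plates, meaning non-specific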
# HEK293 MPD ctr-1: parental HEK293 nonspecific activity of TRPC6 inhibitors | actives 60% (n = 920) | shares compounds with TRPC6 inh | membrane potential signal change, % at 10 µM | parental HEK293 membrane potential dye fluorescence;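 active means membrane potential signal shifting up or down by more than 3 SD of buffer-only wells, on both duplicate plates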
# HEK293 MPD ctr-2: counter-screen for TRPC6 modulators: effect in parental HEK293 cells; shares compounds with TRPC6 inh; membrane potential dye fluorescence; membrane potential signal change, % at 10 µM; actives 51% (n = 2,400); AID 488924;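 active means membrane potential signal moves up or down beyond 5 SD from buffer-only wells, on both duplicate plates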
# HEK293 MPD ctr 2-2: second check of TRPC6 modulator effects in parental HEK293 cells | shares compounds with TRPC6 inh | actives 14% (n = 2,400) | inhibition, % at 10 µM | AID 488926 | membrane potential dye fluorescence; after compound, maximal acetylcholine stimulation;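 active means membrane potential signal drops by more than 5 SD from the mean control signal, in both duplicate plates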;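 further: plate controls were acetylcholine ECmax control wells for no effect and buffer only wells for full effect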
# TRPC4/MOR mod: mouse TRPC4 off-target activity of TRPC6 modulators; HEK293 TRPC4/mu-opioid, membrane potential fluorescence; actives 69% (n = 2,400); shares compounds with TRPC6 inh; percent change from control (negative = decrease, positive = increase), % at 10 µM;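 active means membrane potential signal moved up or down beyond 5 SD of buffer control wells, in both duplicate plates, actives on both sides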;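 further: plate controls were assay buffer wells for no effect and DAMGO maximal-effect wells for full effect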
# TRPC4/MOR inh 2: second selectivity test of TRPC6 modulators against mouse TRPC4; shares compounds with TRPC6 inh; actives 55% (n = 2,400); inhibition, % at 10 µM; AID 488928; HEK293 TRPC4/mu-opioid, membrane potential dye fluorescence; stimulated with maximal-effect DAMGO;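 active means drop in membrane potential signal beyond 5 SD of the control wells in both duplicate plates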;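 further: TRPC4 counter screen for TRPC6 hits run under conditions tuned for TRPC6 not TRPC4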
# TRPC6 block conf: mouse TRPC6 inhibitor confirmation; HEK293-TRPC6, membrane potential dye, ACh-evoked depolarization; actives 43% (n = 3,300); shares compounds with TRPC6 inh; inhibition, % at 10 µM;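 active means fluorescence ratio falls more than 5 SD below the full-stimulation control mean, in both duplicate runs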;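 further: integrated fluorescence ratio of peak minus minimum over baseline after agonist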
# TRPC6 act confirm: mouse TRPC6 activator confirmation | activation, % at 10 µM | shares compounds with TRPC6 inh | HEK293-TRPC6 membrane potential dye fluorescence, FDSS | actives 11% (n = 2,800);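 active means ratio signal rise beyond 5 SD above unstimulated control wells' mean, seen in both duplicate runs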;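 further: plate controls were buffer EC0 wells for no effect and acetylcholine ECmax response for full effect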
# * = called active by the depositor; i = inactive; . = not tested or not shown.
SMILES,TRPC4 inh,TRPC4 potent,TRPC6 act,TRPC6 inh,FID counter,TRPC4 act,HEK293 MPD ctr-2,HEK293 MPD ctr 2-2,TRPC4/MOR mod,TRPC4/MOR inh 2,TRPC6 block conf,TRPC6 act confirm,others
N=c1sccn1CC(=O)Nc1cc(Cl)ccc1Oc1ccccc1,i,i,i,-9.6*,13,i,.,.,.,.,69%*,i,TRPC4 spec 2=24%*;TRPC4 spec=i;HEK293 MPD ctr 2-1=i;HEK293 MPD ctr-1=i
CCOc1ccc(NC(=O)CC(Cc2cc(C)cc(C)c2)C(=O)O)cc1 (configuration not stated),i,i,i,-5.6*,-40,i,i,i,i,i,i,i,
Cc1[nH]c2ccccc2c1/C=N/Nc1ccc([N+](=O)[O-])cc1,i,i,11*,i,20,i,144%*,i,36%*,i,i,56%*,
Cc1cc(C)c2nc(N3CCC(C(=O)NCc4cccnc4)CC3)sc2c1,i,i,i,-5.3*,-38,i,i,i,i,i,i,i,
Cc1cc(N2CCC(C)CC2)nc2cccc(O)c12,-6*,i,i,-8.4*,1,i,-139%*,i,-30%*,86%*,i,i,
CCOC(=O)c1cc2c(=O)n3cccc(C)c3nc2n(Cc2cccnc2)c1=N,.,.,.,.,2,.,.,.,.,.,.,.,
CCCCCCCn1c(=N)n(CC(=O)c2ccco2)c2ccccc21,i,i,i,-5.3*,8,i,94%*,i,16%*,78%*,58%*,i,
CC(C)[C@H](NC(=O)N1c2ccccc2NC(=O)[C@@H]1C(C)C)C(=O)N[C@@H](Cc1c[nH]c2ccccc12)C(=O)O,i,i,i,i,-33,i,.,.,.,.,.,.,
CC1CCC(C(C)C)C(OCC[N+](C)(C)C)C1 (configuration not stated),i,i,i,-7.7*,8,i,.,.,.,.,80%*,i,TRPC4 spec 2=i;TRPC4 spec=i;HEK293 MPD ctr 2-1=4.5%*;HEK293 MPD ctr-1=i
Cc1ccc(NC2=C(N3CCOCC3)C(=O)c3ccccc3C2=O)cc1,i,i,i,-5.5*,8,i,i,i,-31%*,78%*,i,i,
O=C(CCN1CCCCO1)N1CCCC(Nc2ccc(F)c(F)c2)C1 (configuration not stated),i,i,i,-5.8*,-10,i,i,i,8.5%*,i,46%*,.,
CCNC(=S)N(CCO)Cc1cc2cc3c(cc2[nH]c1=O)OCO3,i,i,i,i,-4,i,.,.,.,.,.,.,
COc1ccc(C(=S)N2CCOCC2)cc1OS(=O)(=O)c1ccc(Br)cc1,i,i,i,i,-30,i,.,.,.,.,.,.,
CC1CCCCN1CCCNC(=O)c1ccc(NC(=O)C2=CSCCO2)cc1 (configuration not stated),i,i,i,i,0,i,.,.,.,.,.,.,
COc1ccc(NS(=O)(=O)c2cccc(C(=O)O)c2)cc1,i,i,i,-5.4*,2,i,i,i,i,i,i,i,
Cc1cc(=O)n(Cc2ccccc2)c2ccccc12,i,i,i,i,-10,i,.,.,.,.,.,.,
Cc1ccc(CCNC(=O)c2nnc(CS(=O)(=O)c3ccccc3)o2)cc1,i,i,i,i,-29,i,.,.,.,.,.,.,
Oc1c(C=Nc2ccc(Cl)cn2)sc2ccccc12,i,i,i,i,-1,i,.,.,.,.,.,.,
CCCCCCC1C(C#N)=C(N)OC2=C1C(=O)CC(C)(C)C2 (configuration not stated),i,i,i,i,-13,i,.,.,.,.,.,.,
CCn1c(CNC(=O)c2ccccc2F)nnc1SCC(=O)Nc1nncs1,i,i,i,i,-7,i,.,.,.,.,.,.,
Cn1c(=O)c2[nH]c(CN3CCN(Cc4ccccc4)CC3)nc2n(C)c1=O,i,i,i,i,4,i,.,.,.,.,.,.,
CC1CCCCC1NC(=O)c1nn(C)c2c1CS(=O)(=O)c1ccccc1-2 (configuration not stated),i,i,i,i,-32,i,.,.,.,.,.,.,
Cc1cc(C(C)(C)C)ccc1OCCCCN1CCCC1,i,i,i,i,21,i,.,.,.,.,.,.,
CCCCn1c(=N)n(CC(O)COc2ccccc2)c2ccccc21 (configuration not stated),i,i,i,i,13,i,.,.,.,.,.,.,
COc1cnc(-c2ccccn2)nc1Sc1ccccc1,i,i,i,i,-17,i,.,.,.,.,.,.,
c1cc(Nc2ncnc3sc4c(c23)CCC4)ccn1,i,i,i,-5.6*,-1,i,-242%*,67%*,-39%*,38%*,55%*,i,
